Values joined by “and” are separate entries in the source; they are usually repeats but may differ in a detail not shown here. Equal entries are not always repeated.
Columns and labels:
[1] = Antioxidant activity assessed as peroxyl radical-scavenging activity at 1 mM by EPR spectroscopy; type: functional
How it was run: (§1)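 Alkylperoxyl radicals generated by thermolysis of 2,2-azobis-2-amidinopropane dihydrochloride (25 mM) in aerobic PBS at 37°C. EPR run in PBS pH 7.4 with DEPMPO (1 mM) and DTPA (0.1 mM), with or without derivative. The DEPMPO-OOR adduct was quantified by double integration and expressed as percent of the untreated level.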

[2] = Antioxidant activity assessed as peroxyl radical-scavenging activity at 100 uM by EPR spectroscopy; type: functional; how it was run: as §1
[3] = Antioxidant activity assessed as superoxide radical-scavenging activity at 100 uM by EPR spectroscopy; type: functional
How it was run: (§2)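 Superoxide generated by xanthine (0.2 mM) plus xanthine oxidase (0.02 U/ml) in PBS pH 7.4 containing DEPMPO spin trap (1 mM) and DTPA (0.1 mM), with or without derivative. The DEPMPO-OOH adduct was measured by EPR and double-integrated. Signal is expressed as percent of the level without derivative.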

CHO = test: Antioxidant activity in CHO cells assessed as protection from H2O2-induced toxicity at 50 uM pretreated for 2 hrs before H2O2 challenge measured after 1 hr by MTT assay; type: functional, Cricetulus griseus
How it was run: (§3)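 Cells grown to 80% confluence at 37°C in 5% CO2, trypsinized and seeded at about 7,000 cells/well. After 24–48 h they were exposed to derivative for 2 h, then to H2O2 at 1 mM for 1 h. Viability was read by MTT-to-formazan conversion, with at least 6 repeats.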

[4] = Antioxidant activity assessed as superoxide radical-scavenging activity at 1 mM by EPR spectroscopy; type: functional; how it was run: as §2
[5] = Antioxidant activity in HSMC assessed as protection from H2O2-induced toxicity at 50 uM pretreated for 2 hrs before H2O2 challenge measured after 1 hr by MTT assay; type: functional, Homo sapiens; how it was run: as §3

Compound | Activity [1] | Activity [2] | Activity [3] | Activity (CHO) | Activity [4] | Activity [5]
COc1ccc(CCN(C)CCCC(CNCC2=CC(C)(C)N(O)C2(C)C)(c2ccc(OC)c(OC)c2)C(C)C)cc1OC (centres undefined) | 100% | 92.9% | 88.5% | 63.6% | 100% | 43.3%
COc1ccc(CCN(C)CCCC(CNC(=O)C2=CC(C)(C)N(C)C2(C)C)(c2ccc(OC)c(OC)c2)C(C)C)cc1OC (centres undefined) | 89.8% | – | – | 55.5% | 60.7% | 48.7%
COc1ccc(CCN(C)CCCC(CNC(=O)C2=C(C)C(C)(C)N(O)C2(C)C)(c2ccc(OC)c(OC)c2)C(C)C)cc1OC (centres undefined) | 100% | 100% | 78.2% | 60% | 100% | 39.7%
COc1ccc(CCN(C)CCCC(CNCC2=CC(C)(C)NC2(C)C)(c2ccc(OC)c(OC)c2)C(C)C)cc1OC (centres undefined) | 100% | 89.8% | 73.8% | 71.2% | 100% | 39.1%
COc1ccc(CCN(C)CCCC(CNC(=O)C2CC(C)(C)N(O)C2(C)C)(c2ccc(OC)c(OC)c2)C(C)C)cc1OC (centres undefined) | 100% | 98% | 84.2% | 62.1% | 100% | 40.2%
COc1ccc(CCN(C)CCCC(CNC(=O)CC2(C)CCC(C)(C)N2O)(c2ccc(OC)c(OC)c2)C(C)C)cc1OC (centres undefined) | 100% | 89.2% | 70.7% and 78.1% | 54% | 100% | 44%
COc1ccc(CCN(C)CCCC(CNC(=O)C2=C(c3ccccc3)C(C)(C)N(O)C2(C)C)(c2ccc(OC)c(OC)c2)C(C)C)cc1OC (centres undefined) | 100% | 86.1% | 79.3% | 68.3% | 100% | 47.5%
COc1ccc(CCN(C)CCCC(CNC(=O)C2=CC(C)(C)N(O)C2(C)C)(c2ccc(OC)c(OC)c2)C(C)C)cc1OC (centres undefined) | 14.9% | – | – | 48.9% | 55.2% | 59.1%
COc1ccc(CCN(C)CCCC(CNC(=O)C2=CC(C)(C)NC2(C)C)(c2ccc(OC)c(OC)c2)C(C)C)cc1OC (centres undefined) | 84.1% | – | – | 53.5% | 34.9% | 53.7%
COc1ccc(CCN(C)CCC[C@@](CNC(=O)C2=CC(C)(C)N(O)C(C)(C)C2)(c2ccc(OC)c(OC)c2)C(C)C)cc1OC | 100% | 91.4% | 66.5% | 46.1% | 100% | 33.1%
COc1ccc(CCN(C)CCCC(CNC(=O)C2CC(C)(C)N(O)C(C)(C)C2)(c2ccc(OC)c(OC)c2)C(C)C)cc1OC (centres undefined) | 90.1% | – | 76.5% | 50.3% | 100% | 40.2%

Source: ChEMBL document CHEMBL1156228 (2010)
